# V1aR counter: counter-screen for oxytocin receptor agonists: human V1a receptor agonists | P37288 | CHO-V1R cells, Fluo-8 calcium fluorescence, agonist mode; 0% DMSO, 100% 3 nM vasopressin | activation, % at 3 µM | hit rate 0.25% among 320,000 | AID 2797;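 active = activation above the mean activation of all tested compounds plus 3 SD, per screening run, cut at about 20% in these data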;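 note: signal is peak over basal fluorescence ratio across a 100 second FLIPR read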
# Target sequence (P37288 whole entry, looked up): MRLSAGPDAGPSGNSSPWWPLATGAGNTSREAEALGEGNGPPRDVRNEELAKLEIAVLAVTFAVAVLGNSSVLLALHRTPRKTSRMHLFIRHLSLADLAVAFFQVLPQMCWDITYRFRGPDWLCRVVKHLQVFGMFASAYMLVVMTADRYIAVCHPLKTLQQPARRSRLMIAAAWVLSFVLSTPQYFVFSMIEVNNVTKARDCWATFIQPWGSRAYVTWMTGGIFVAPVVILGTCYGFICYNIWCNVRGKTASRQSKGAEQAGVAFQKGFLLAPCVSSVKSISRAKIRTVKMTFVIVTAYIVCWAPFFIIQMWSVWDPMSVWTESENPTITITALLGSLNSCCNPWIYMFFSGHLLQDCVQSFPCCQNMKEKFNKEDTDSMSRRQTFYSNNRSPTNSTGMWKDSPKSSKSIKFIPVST
# OXTR potentiate: potentiators of human oxytocin receptor; AID 2445; hit rate 0.061% among 320,000; activation, % at 3 µM; CHO-OTR cells, Fluo-8 calcium fluorescence, potentiator mode; 0% = oxytocin EC15, 100% = EC100; P30559;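 active = activation above that plate's cutoff, the mean activation of tested compounds plus 3 SD, cut at about 6.6% in these data, passing the limit was not always enough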
#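 assay system = CHO-OTR cells, human receptor | schedule = compound 6 min at room temperature before oxytocin, 100 s read | detection = Fluo-8 intracellular calcium fluorescence, ex 470-495, em 515-575 nm | evaluation = normalized max/min fluorescence ratio, % activation | control set = EC15 oxytocin alone as 0%, 75 nM oxytocin (EC100) as 100%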
# TRPML3 agonist: activates the human TRPML3 channel; Q8TDD5; HEK293 TRPML3-YFP, Fluo-8 calcium fluorescence; 100% = the carbachol control signal; activation, % at 3 µM; hit rate 0.29% among 220,000; AID 1448;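 active = activation above its plate's cutoff, the mean activation of the plate's test wells plus 3 SD, cut at about 12% in these data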
#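 Test system: HEK293 cells stably carrying human TRPML3-YFP; Doses: single dose, 3 µM final nominal compound, 0.3% DMSO final; Schedule: dye loading 1 h 37 °C then 30 min ambient, 125 s read; Technique: Fluo-8 calcium fluorescence; Benchmarks: high control carbachol 87 µM, low control DMSO.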
# OXTR ag: agonists of human oxytocin receptor | P30559 | activation, % at 3 µM | AID 2435 | CHO-OTR cells, Fluo-8 calcium fluorescence; normalized: DMSO 0%, oxytocin 100% | hit rate 0.32% among 320,000;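 active = activation above the mean of all tested compounds plus 3 SD, cutoff set per screening run, cut at about 20% in these data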;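 note: peak over basal fluorescence ratio from a 100 s FLIPR kinetic read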
# zfTRPN1 agonist: activates the zebrafish TRPN1 channel; HEK293 zebrafish TRPN1-YFP, Fluo-8 calcium fluorescence; 100% = response to 87 µM carbachol; activation, % at 3 µM; hit rate 0.18% among 220,000;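 active = activation above its plate's cutoff, the mean activation of test wells on that plate plus 3 SD, cut at about 19% in these data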
#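 Control set: carbachol 87 µM as high control, DMSO as low control; system: HEK293 stable line with zebrafish TRPN1-YFP; read-out: % activation versus carbachol response; detection: intracellular calcium fluorescence with Fluo-8; doses: single test compound dose, 3 µM nominal, 0.3% DMSO; schedule: dye 1 h 37 °C plus 30 min RT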
# Numbers stand for hits; 0 = inactive; - = no result shown. Rows were chosen to be rich in hits. Some 0.55% of all compounds tested hit in one or more screens of this group.
SMILES,V1aR counter,OXTR potentiate,TRPML3 agonist,OXTR ag,zfTRPN1 agonist
O=C(C[C@H]1C/C=C\CC[C@H](Cc2ccc(F)cc2)C(=O)O[C@@H](c2ccccc2)CNC1=O)N[C@@H](CO)Cc1ccccc1,0,0,-,0,-
CCOc1ccccc1N(CC(=O)N1CCOCC1)S(=O)(=O)c1ccc(SC)cc1,-,-,199,-,57
O=S(=O)([O-])CCC[n+]1c(/C=C\Nc2ccccc2)oc2ccc(-c3ccccc3)cc21,-,-,25,-,119
Cc1ccc(CNC(=O)C2CCCN(c3cnccn3)C2)cc1 (configuration not stated),0,0,-,0,-
CCN(CC)C(=O)C[n+]1cccc(C(N)=O)c1,0,0,0,0,0
COc1ccccc1N1C(=O)c2cccc3c(C(=O)O)ccc(c23)C1=O,0,0,0,0,0
CCC(NC(=O)Nc1nnc(C(F)(F)F)s1)(C(F)(F)F)C(F)(F)F,0,0,23,0,26
Nc1c(C(=O)c2ccc(Cl)cc2)sc2nsc(SCCN3CCOCC3)c12,0,0,0,0,23
C=CCN1C(=O)c2ccc(C(=O)N(CCC)CC(=O)Nc3ccccc3C)cc2C1=O,0,0,-,0,-
CCC(=O)c1ccc(OCC(=O)NCc2ccccc2CN2CCCC2)cc1,0,0,-,0,-
Cc1ccc(S(=O)(=O)N(C)c2ccc3ccccc3c2)cc1,0,0,0,0,0
Cc1cc(C)nc(SC(C)CNS(=O)(=O)c2ccccc2)n1 (configuration not stated),0,0,0,0,0
O=C(N/N=C/c1cc(Cl)cc(Cl)c1O)c1ccncc1,28,0,0,29,24
CCOC(=O)N1CCC(NC(=O)C2CCN(S(=O)(=O)c3cccc4cccnc34)CC2)CC1,0,0,0,0,0
COc1ccc(S(=O)(=O)NNc2nc(C)cc(C)n2)cc1Br,0,0,-,0,-
CCOC(=O)NC(=O)/C(C#N)=C(/C)N(C)C,0,0,0,0,0
CCCOc1ccc(C(=O)CCCC(=O)c2ccc(OCCC)cc2)cc1,0,0,-,0,-
CCOc1ccc(NS(=O)(=O)c2ccc(C(=O)NCc3ccccn3)cc2)cc1,27,0,-,31,-
COC(=O)C1=NN(C(=O)c2cccc(Br)c2)C(O)(c2ccc(Cl)cc2)C1 (configuration not stated),0,0,0,0,20.7
O=C1/C(=C\c2ccc(O)cc2)SC(=S)N1/N=C/c1ccc(O)cc1,22,0,0,24,21
Oc1c(C=Nc2cccc3cccnc23)sc2ccccc12,65.5,0,0,48.2,0
COc1cc(OC)c(-c2c3cc(O)c(=O)cc-3oc3cc(O)c(O)cc23)cc1OC,389,0,206,390,291
NC(CCCCc1ccccc1)c1cccc2ccccc12 (configuration not stated),0,0,-,21,-
O=c1c2ccccc2ncn1-c1ccc(Cl)cc1[N+](=O)[O-],0,0,0,0,0
O=C(O)c1sccc1SCc1ccc(Cl)c(Cl)c1,22,0,0,0,0
SMILES,V1aR counter,OXTR potentiate,TRPML3 agonist,OXTR ag,zfTRPN1 agonist
Cc1cccc(/N=C/c2sc3ccccc3c2O)n1,0,0,0,0,0
Cc1ccc(CNC(=O)CCC2CCCN(Cc3c(C)nn(C(C)C)c3C)C2)o1 (configuration not stated),0,0,0,0,0
CCOC(=O)c1cnc(SCc2cccc(C)c2)nc1N,0,0,0,0,0
CCOCCCNc1nc2c(C)cccn2c(=O)c1/C=C1\SC(=S)N(C(C)CC)C1=O (configuration not stated),0,0,0,0,20
Cc1ccc(C2c3c(C)nn(-c4ccc([N+](=O)[O-])cc4)c3N=C3C(=O)Nc4ccccc4N32)cc1 (configuration not stated),0,0,33,0,26
COc1ccc(C(=O)N2CCCCCC2)cc1S(=O)(=O)N1CCOCC1,0,0,-,0,-
CCC1=CC(c2ccccc2)n2ncnc2N1 (configuration not stated),0,0,-,0,-
CCOC(=O)C1=NN(C(=O)c2cccc(Br)c2)C(O)(C(C)(C)C)C1 (configuration not stated),0,0,0,20.4,0
O=c1c(O)c(-c2cccs2)oc2ccc(Cl)cc12,92,0,52,63,49
Oc1ccc(Cl)cc1/C=N/c1nccs1,0,0,0,0,0
CCN(CC)c1ccc(C(=O)O)cc1,0,0,0,0,0
Cc1cnc(NC(=O)CSc2ncc(-c3ccccc3)n2Cc2ccco2)s1,29.5,0,0,25.9,0
CCOC(=O)C1CN(S(=O)(=O)c2ccc(C)cc2)CCN1S(=O)(=O)c1ccc(C)cc1 (configuration not stated),0,0,0,0,21.5
COc1ccc2[nH]c3c(NCCC4=CCCCC4)ncnc3c2c1,-,-,0,-,19.6
